# Measured values collected from several papers.
# Each line is one published result; the experiments were not run side by side.
# Target: Protein kinase C iota type (PRKCI, Homo sapiens, UniProt P41743)
# Residues used in one study (P41743 1-596): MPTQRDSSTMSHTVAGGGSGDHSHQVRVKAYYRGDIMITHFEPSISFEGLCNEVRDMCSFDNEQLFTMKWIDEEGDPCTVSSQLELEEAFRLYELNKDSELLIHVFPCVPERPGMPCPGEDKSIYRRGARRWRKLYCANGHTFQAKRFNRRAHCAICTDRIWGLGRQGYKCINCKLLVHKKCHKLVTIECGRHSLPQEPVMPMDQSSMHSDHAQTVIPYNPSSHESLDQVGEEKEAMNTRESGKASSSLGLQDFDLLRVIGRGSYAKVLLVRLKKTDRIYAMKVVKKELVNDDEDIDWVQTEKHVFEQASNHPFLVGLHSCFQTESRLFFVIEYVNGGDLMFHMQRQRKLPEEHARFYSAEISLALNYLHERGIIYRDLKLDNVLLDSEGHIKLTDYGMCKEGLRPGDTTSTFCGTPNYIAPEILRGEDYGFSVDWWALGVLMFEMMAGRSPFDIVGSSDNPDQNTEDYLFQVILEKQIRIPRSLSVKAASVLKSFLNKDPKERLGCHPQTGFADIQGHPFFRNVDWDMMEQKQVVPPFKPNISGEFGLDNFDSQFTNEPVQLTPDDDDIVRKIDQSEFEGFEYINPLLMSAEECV
Structure (SMILES),assay,conditions,endpoint,result
CC(C)(C)c1nc2c(s1)c1nc(N)ncc1c1ccc(NS(=O)(=O)c3c(F)cccc3F)c(F)c12,"enzyme activity, inhibitor, radiometric",1 µM,remaining activity,91%
N#CCCc1ccc2c(c1)-c1[nH]c3ccc([N+](=O)[O-])cc3c1CC(=O)N2,cell-free assay,0.5 µM,remaining signal,65.3%
C[C@@H]1CN(c2cc(-c3nn(C)c4ccc(OC5(C)CC5)cc34)ncn2)C[C@H](C)O1,"cell-free assay, competition with immobilised ligand",1 µM,remaining binding,100%
Nc1ncnc2occ(-c3ccc(NC(=O)Nc4cc(C(F)(F)F)ccc4F)cc3)c12,cell-free assay,20 µM,remaining signal,6.8%
Cc1sc(C(=O)NC2COC2)cc1-n1cc(NC(=O)Nc2c(F)cccc2Cl)cn1,"enzyme activity, inhibitor",10 µM,remaining activity,90.8%
Cc1cc(NC(=O)c2cccc(S(F)(F)(F)(F)F)c2)cc(-n2ccn3nc(-c4cccnc4)cc23)c1,"cell-free assay, competition with immobilised ligand",1 µM,remaining binding,80.4%
CNCc1ccc(-c2cc(-c3nc(-c4ccc(S(=O)(=O)C(C)C)cc4)cnc3N)on2)cc1,"enzyme activity, inhibitor",0.4 µM,inhibition,0%
COc1cc(Cl)c(C(=O)N[C@@H](CN[C@H]2CC[C@@H](N)CC2)Cc2ccc(C#N)cc2)cc1-c1ccc(CN[C@H](C)c2ccc(C)cc2)o1,"enzyme activity, inhibitor",1 µM,remaining activity,96%
CCCS(=O)(=O)Nc1ccc(F)c(C(=O)c2c[nH]c3ncc(-c4ccc(Cl)cc4)cc23)c1F,"enzyme activity, inhibitor",1 µM,inhibition,< 10%
O=C(Nc1cnc(Oc2ccc(F)cc2)nc1)N1CCc2ncccc2[C@@H]1c1ccc(F)cc1,"cell-free assay, competition with immobilised ligand",1 µM,remaining binding,98%
CCN(CC)CCNC(=O)c1c(C)[nH]c(/C=C2\C(=O)Nc3ccc(F)cc32)c1C,"enzyme activity, inhibitor",10 µM,inhibition,1%
COc1cccc2c(NCc3ccccc3)nc(-n3c(N)nc4ccccc43)nc12,"target engagement in cells, inhibitor, chemoproteomics",20 mM,inhibition,-13.3%
CN(C)C1CCN(CC#Cc2nn(C3CCCC3)c3nc(NCc4ccccc4)ncc23)C1 (stereo not drawn),"enzyme activity, inhibitor, FRET",0.1 µM,inhibition,9%
Cc1cnc(NC2CCOCC2)nc1-n1cnc(C(=O)NC(CN)c2cc(F)cc(Cl)c2)c1 (stereo not drawn),"enzyme activity, inhibitor, radiometric",1 µM,remaining activity,106%
CCC(=O)N[C@@H]1CC[C@H](C(=O)N(C)c2ccc(-c3nc4ccccc4o3)cc2)C1,"cell-free assay, competition with immobilised ligand",1 µM,remaining binding,84%
O=C1NC(=O)c2cc(Nc3ccc(F)cc3)c(Nc3ccc(F)cc3)cc21,cell-free assay,0.5 µM,remaining signal,89%
COc1ccc2cc(OCC3(C(=O)O)CN(C(=O)c4ccc(F)cc4)C3)ccc2c1,"cell-free assay, competition with immobilised ligand",1 µM,remaining binding,100%
COc1cc2ncnc(Nc3ccc(Oc4ccccc4)cc3C)c2cc1OC,"enzyme activity, inhibitor",1 µM,inhibition,3%
